# Rows were chosen to be rich in hits. Some 5.7% of all compounds tested hit in one or more screens of this group.
# Beta cell apopt: beta cell apoptosis inhibition; protection from apoptosis, % (no concentration beside the values); INS-1E cytokine-induced death, ATP luminescence, 48 h; percent of positive-control rescue, neutral wells zero; hit rate 0.8% among 300,000; AID 435005;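 active = Every replicate reaches about 75%, or at least half do and their mean reaches it too, limit read from the data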;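 also: 0% = cytokine-treated negative control wells and 100% = positive control rescue; higher means more ATP so stronger rescue from cytokine killing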
# T cruzi inh: T. cruzi replication inhibition; AID 1885; inhibition, % (concentration not given with the values); hit rate 1.4% among 300,000; T. cruzi beta-gal in NIH3T3, luminescence, 90 h;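 active = mean inhibition across valid replicates above about 55%, limit read from the data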;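 also: signal also drops with host cell toxicity which is not excluded here; 0% = plate median of DMSO wells and 100% = zero luminescence signal; higher percent means less beta-gal luminescence so fewer parasites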
#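 Incubation – ≥90 h infection period, 3 h prior cell attachment · System – NIH/3T3 fibroblasts plus reporter T. cruzi · Doses – compound pinned at 50 nL/well, DMSO · Read-out basis – percent inhibition of parasite-derived β-gal signal · Signal – luminescent β-galactosidase signal after 60 min lysis · Also added – 5000 T. cruzi trypomastigotes/well · Medium – Low-serum DMEM with 2% FBS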
# SKKanGAS inh: blocks kanamycin growth of S. pyogenes SKKanGAS strain; BacTiter-Glo, 6 h; inhibition, % at 7.5 µM; hit rate 1.3% among 300,000; AID 1662;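 active = mean replicate score, as percent of positive control median, at least 50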;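 also: strain carries kanamycin resistance gene driven by streptokinase promoter and grows in 40 µg/ml kanamycin; loss of luminescence reflects streptokinase promoter inhibition or plain growth inhibition; 0% = median of DMSO wells and 100% = positive control at its reference dose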
# Calb FLC: C. albicans growth modulation with fluconazole | C. albicans CaCi-2 (fluconazole-resistant clinical isolate) + fluconazole, Alamar Blue growth, 48 h | growth inhibition, % (no concentration beside the values) | hit rate 0.57% among 300,000;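 active = growth inhibition above about 58% in most replicates, limit read from the data, passing the limit was not always enough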;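 also: all wells also contain fluconazole at 8 µg/ml as a sub-toxic cotreatment; 0% = median of DMSO wells and 100% = median of geldanamycin control wells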
# CSC inhib: blocks cancer stem cells; inhibition, % at 7.5 µM; AID 2717; cancer stem cell-like cells viability, luminescence; hit rate 1.1% among 300,000; in the data active = inhibition above about 75%; tested in HMLE shEcad cells
# Mdm2 MdmX PPI: human Mdm2/MdmX binding inhibition | O15151+Q00987 | SaOS-2 split-luciferase Mdm2/MdmX complementation, luminescence | inhibition, % at 8 µM | hit rate 3% among 330,000 | AID 485346;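 active = inhibition of at least 50% at 8 µM in the primary screen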
# Target sequence (O15151 whole entry, looked up): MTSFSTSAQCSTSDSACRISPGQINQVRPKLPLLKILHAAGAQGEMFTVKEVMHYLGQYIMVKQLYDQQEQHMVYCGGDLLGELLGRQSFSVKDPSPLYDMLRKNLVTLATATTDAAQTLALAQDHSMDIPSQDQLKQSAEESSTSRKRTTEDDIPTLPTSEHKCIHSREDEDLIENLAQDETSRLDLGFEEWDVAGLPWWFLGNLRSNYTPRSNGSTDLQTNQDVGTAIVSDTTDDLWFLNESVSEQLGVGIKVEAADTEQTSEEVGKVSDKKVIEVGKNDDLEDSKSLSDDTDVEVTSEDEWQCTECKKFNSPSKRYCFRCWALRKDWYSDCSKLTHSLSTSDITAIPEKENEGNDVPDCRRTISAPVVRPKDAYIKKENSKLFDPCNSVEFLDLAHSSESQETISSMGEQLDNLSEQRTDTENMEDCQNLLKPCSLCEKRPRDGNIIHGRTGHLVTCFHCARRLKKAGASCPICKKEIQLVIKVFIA
# Target sequence (Q00987 whole entry, looked up): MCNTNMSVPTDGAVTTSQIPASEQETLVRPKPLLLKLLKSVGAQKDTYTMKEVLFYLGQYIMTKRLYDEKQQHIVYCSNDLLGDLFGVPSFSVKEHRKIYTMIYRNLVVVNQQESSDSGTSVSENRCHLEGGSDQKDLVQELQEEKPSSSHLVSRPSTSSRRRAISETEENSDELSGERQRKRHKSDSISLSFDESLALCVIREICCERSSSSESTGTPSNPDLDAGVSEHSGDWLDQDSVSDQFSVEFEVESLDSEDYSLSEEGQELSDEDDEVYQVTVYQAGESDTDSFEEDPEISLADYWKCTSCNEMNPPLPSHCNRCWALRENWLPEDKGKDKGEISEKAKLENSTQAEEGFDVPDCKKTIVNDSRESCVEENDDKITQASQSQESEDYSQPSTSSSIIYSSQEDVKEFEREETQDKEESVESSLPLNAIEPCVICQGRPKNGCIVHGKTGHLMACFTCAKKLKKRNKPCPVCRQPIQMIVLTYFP
# * hit, by the source's call; ? = inconclusive; · = not tested or not shown.
SMILES,Beta cell apopt,T cruzi inh,SKKanGAS inh,Calb FLC,CSC inhib,Mdm2 MdmX PPI
CCCC(=O)Nc1nnc(-c2ccc(Cl)s2)o1,·,-8,-5,-5,-1,26
Cc1ccc(NC(=O)c2cc(C)nc3ccccc23)cc1,0,-17,-1,-4,0,10
CSCCC(=O)Nc1cc(S(=O)(=O)N2CCOCC2)ccc1N1CCN(C)CC1,-4,65*,0,-5,5,24
CC(C)COC(=O)c1ccc2c(c1O)C(=O)c1ccccc1C2=O,85*,-17,90*,-4,21,-30
C=CCNC(=O)C(=O)Nc1ccc2c(c1)N(S(=O)(=O)c1cccs1)CCC2,2,0,10,0,·,21
C=CCNc1ncnc2sc(SC)nc12,1,-6,-8,24,0,21
Cc1ccc(S(=O)(=O)NNC(=S)NC(=O)c2ccc([N+](=O)[O-])cc2)cc1,-7,8,-3,31,-11,12
COc1cccc(/C=N/NC(=O)c2ccc3nc[nH]c3c2)c1O,3,9,-6,-3,30,9
COc1ccc(S(=O)(=O)N2CCN(C(=O)c3ccc([N+](=O)[O-])o3)CC2)cc1,·,56*,6,-2,1,15
CC(=O)Oc1ccc2c(=O)c(/C=N/c3cc(=O)[nH]c(=S)[nH]3)coc2c1,1,5,1,-2,20,5
COc1ccc(C(CNC(=O)c2oc3ccc(C)cc3c2C)N2CCCCC2)cc1 (configuration not stated),·,30,-6,1,·,20
Cc1ccc(NC(=O)NCc2ccccn2)c(C)c1,2,·,·,95*,-5,6
O=C1C(Cl)=C(N2CCC(C(=O)O)CC2)C(=O)c2ccccc21,-28,-11,16,36,26,-20
c1ccc(Cc2noc(CN3CCN(Cc4ccc5c(c4)OCO5)CC3)n2)cc1,2,47,0,-41,-10,8
Cc1ccc(/C(N)=N/OC(=O)c2ccco2)cc1,6,-13,-2,31,-5,-95
Nc1ncnc(Sc2ncccn2)c1[N+](=O)[O-],·,37,-5,85*,·,·
O=C(CCC1CCCN(Cc2ccc3c(c2)OCCO3)C1)NCc1ccc(F)c(F)c1 (configuration not stated),-3,62*,4,3,-4,4
Cc1ccc(C(=O)CC(=O)c2ccccc2C)c(O)c1,4,5,97*,81*,26,34
Cc1ccc(-c2cc3nc(C)cc(C)n3n2)cc1,-3,-19,-14,26,1,-131
Cc1nc(SCC(=O)NCc2ccc3c(c2)OCO3)nc(C)c1C,-5,·,·,·,-27,3
Cc1nnc(SCC(=O)NC2CCCCCC2)n1N,-11,·,·,·,-10,-11
COc1ccc(N=Cc2cc(Cc3ccccc3Cl)cc([N+](=O)[O-])c2O)cc1OC,-1,26,40,?,·,16
Cn1nnc(-c2ccc(OCc3ccccc3F)cc2)n1,5,2,53*,-5,20,-133
CCOC(=O)c1cnc(-n2nc(C)cc2C)nc1Nc1ccc(O)cc1,119*,4,12,-3,-15,15
O=C(Cc1c(F)cccc1Cl)Nc1cc(S(=O)(=O)N2CCOCC2)ccc1N1CCOCC1,·,·,·,·,·,-1
SMILES,Beta cell apopt,T cruzi inh,SKKanGAS inh,Calb FLC,CSC inhib,Mdm2 MdmX PPI
CC12CN3CC(C)(CN(C1)C3c1ccc([N+](=O)[O-])o1)C2=O (configuration not stated),-3,80*,-15,-21,-17,-7
Cc1cccc(Nc2nc(N)nc(CN3CCN(c4ccccc4F)CC3)n2)c1,-1,10,72*,10,-1,42
CCOC(=O)N1CCC(NC(=O)c2ccc(CS(=O)c3cccc(Cl)c3)o2)CC1 (configuration not stated),10,-2,1,29,-8,-8
Cc1cc(Nc2ccccc2)nc(N2CCOCC2)n1,-8,7,6,-3,-10,2
O=C(O)COc1ccc(/C=N/Nc2nc(Nc3ccccc3)nc(N3CCCCC3)n2)cc1,-3,5,57*,-1,-4,8
CCN(CC)/C(=N\S(=O)(=O)c1ccc(F)cc1)c1ccccc1,-2,-7,1,-17,-3,-4
O=c1[nH]sc2ccccc12,·,63*,6,-2,·,·
O=c1[nH]cnc2cc(-c3ccccc3)sc12,-3,7,16,29,-4,-14
Cc1cc(C(=O)NNC(=O)CCCOc2ccccc2)c(C)o1,2,5,-3,-6,-8,11
CCN=C1S/C(=C\c2ccc(-c3cccc(C(=O)O)c3)o2)C(=O)N1CC,-3,-38,56*,3,2,2
Cc1ccc(Cc2cnc(NC(=O)CN3CCOCC3)s2)cc1Cl,0,9,14,8,0,2
CCCc1ccc(O)c(N=Cc2cc(Br)cc(OCC)c2O)c1,-7,-5,11,-23,91*,39
Cc1cc(C[n+]2cc(Cl)ccc2N)c2ncccc2c1,2,9,-6,15,5,32
Cc1cc(Br)cc(C)c1OCCCCN(C)C,-2,63*,3,-24,40,12
Fc1ccc(NC(=S)Nc2nccs2)cc1,43,66*,18,21,19,-40
Cc1cc(NC(=O)CN2C(=O)/C(=C/c3cccc(Br)c3)SC2=S)no1,-1,8,17,0,-11,-46
Cc1nnc(NC(=O)c2ccc(F)c(S(=O)(=O)N3CCOCC3)c2)s1,2,·,·,·,8,-8
COc1ccc(/C=N/NC(=O)c2nnn(-c3nonc3N)c2-c2cccs2)c(OC)c1,-9,-21,-2,-10,-2,16

# High-throughput results from PubChem.
